# CaV13 FRET inh = Disruptors of the CACNA1D IQ motif to Ca2+-dependent inactivation inhibitor domain association, primary screening, Förster resonance energy transfer in intact living …. HEK cells, CFP/YFP FRET ICDI-IQ, plate reader, 10 min; percent FRET-ratio fall versus neutral wells. inhibition, % at 12.3 µM. 340,000 tested, 0.098% active;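 active = mean replicate inhibition of at least 30% and at least 1% of replicates passing that level; inconclusive = only one of the two criteria is met; inactive = neither criterion is met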;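 note: 0% = median of the neutral control wells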
# PvdQ acylase = P. aeruginosa PvdQ acylase inhibitors, primary screen, biochemical, fluorescence, plate reader and imaging, single point. PvdQ acylase [Pseudomonas aeruginosa LESB58]. purified PvdQ acylase. inhibition, % at 10 µM. 340,000 tested, 0.063% active; in the data active = inhibition above about 30%, passing the limit was not always enough; inconclusive = no clear call, values can overlap the other calls;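 note: 0% = vehicle neutral wells and 100% = reference inhibitor wells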
# Glyco luc inh = increase of ERlucT glycosylation luciferase signal, primary screen, N-linked glycosylation inhibitor project, D54 ERlucT cells, luminescence, set 2. D54 ERlucT glycosylation luciferase reporter, 24 h; percent of 100 nM tunicamycin response. reporter increase, % at 12.5 µM. 360,000 tested, 0.23% active;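 active = mean luciferase reporter signal, scaled so untreated is 0 and the glycosylation-blocking control 100, at or above a set limit in every replicate; inconclusive = mean reaches the limit but not every replicate does; inactive = mean below the limit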;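 note: luciferase carries N-glycosylation sites so blocking glycosylation raises the light; 0% = median of neutral control wells and 100% = median of 100 nM tunicamycin wells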
# HSF-1 act = HSF-1 activators, primary screen, NIH3T3-HGL cells, MG132 stress, luminescence, single point; NIH3T3-HGL HSF-1 luciferase reporter, 8 h; 100% = twice DMSO control signal; activation, % at 9 µM; 300,000 tested, 1.7% active;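 active = mean replicate activation of at least 50% with a set share of replicates each reaching 50%; inconclusive = only one of those two conditions met; inactive = mean below 50% and too few replicates reaching it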;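 note: 0% = median of the neutral control wells and 100% = twice that signal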
# PfHsp90 yeast 2 = growth inhibition of PfHsp90-expressing yeast, primary screen, antimalarial PfHsp90 inhibitor project, S. cerevisiae, BacTiter-Glo luminescence, single point, set 2. inhibition, % at 9.4 µM. AID 504621, 2011. 310,000 tested, 0.32% active. BacTiter-Glo ATP, 48 h; yeast lacking PDR1 and PDR3 efflux regulators;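 active = every replicate shows inhibition above about 80%, whatever the replicate mean, limit read from the data; inconclusive = mean inhibition reaches the set limit but some replicate falls short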;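 note: 0% = DMSO neutral controls and 100% = 20 µM radicicol positive controls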
# T cruzi inh = inhibitors of intracellular T. cruzi growth, primary screen, luminescence, NIH3T3 host cells; AID 1885, 2009; T. cruzi beta-gal in NIH3T3, 90 h; inhibition, % (no concentration beside the values); 300,000 tested, 1.4% active;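 active = mean inhibition across valid replicates above about 55%, limit read from the data; inconclusive = mean below that limit but half or more replicates reach it; inactive = mean below it, under half of replicates reach it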;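 note: signal also drops with host cell toxicity which is not excluded here; 0% = plate median of DMSO wells and 100% = zero luminescence signal; higher percent means less beta-gal luminescence so fewer parasites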
#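 Incubation – ≥90 h infection period, 3 h prior cell attachment · System – NIH/3T3 fibroblasts plus reporter T. cruzi · Doses – compound pinned at 50 nL/well, DMSO · Read-out basis – percent inhibition of parasite-derived β-gal signal · Signal – luminescent β-galactosidase signal after 60 min lysis · Also added – 5000 T. cruzi trypomastigotes/well · Medium – Low-serum DMEM with 2% FBS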
# * marks the source's active call; other numbers are inactive results; ? = inconclusive; . = no result given. Compounds with a hit are over-represented: about 3% of the library has one in this group of screens.
SMILES,CaV13 FRET inh,PvdQ acylase,Glyco luc inh,HSF-1 act,PfHsp90 yeast 2,T cruzi inh
COCCn1c(SCc2nc3ccccc3s2)nc2ccccc21,-8,-1,-7,77*,5,1
S=c1nc2c(n[nH]1)c1ccccc1n2CCc1ccccc1,-7,1,-3,-11,-8,66*
COc1cccc(C(=O)N/N=C/C(Br)=C/c2ccccc2)c1,-4,-11,13,56*,20,-22
CCOC(=O)c1sc(-c2ccccc2)nc1C,-5,-7,0,10,5,1
c1ccc(-c2ccccc2C2Cc3nnccc3CN2)cc1 (centres undefined),-4,.,.,.,.,.
Cc1ccc(S(=O)(=O)NCc2ccc3c(c2)OCO3)cc1,-10,.,.,.,.,.
C[C@@H]1CN([C@H](C)CO)C(=O)CCCn2nncc2CO[C@@H]1CN(C)S(=O)(=O)c1ccc(-n2cccn2)cc1,-9,.,-1,.,.,.
COc1cccc(C2=Cc3ccc(F)cc3C(CC(C)=O)N2c2ccc(C#CC3(O)CCCCC3)cc2)c1 (centres undefined),-6,.,.,.,.,.
Fc1ccc(-c2csc(-c3ccccn3)n2)cc1F,3,33*,-3,18,-17,-11
Cc1ccccc1-c1noc(-c2ccccc2F)n1,-7,-10,-4,54*,-11,6
C[C@@H]1ON(C)[C@H]2C[C@H]3c4cc(-c5cc6ccccc6o5)ccc4CCN3C[C@@H]12,-5,.,.,.,.,.
COc1ccc(Cl)cc1/C=C/c1ccc2cccc(O)c2n1,-2,-2,21,-3,-22,34
CCOC(=O)c1nnn(CC(=O)N2N=C(c3ccc(Cl)cc3)CC2c2ccccc2)c1C(=O)OCC (centres undefined),-4,-4,1,52*,-7,23
O=C(Nc1cccn2ncnc12)C(F)(F)F,-7,7,2,63*,2,-16
COc1ccc(-c2noc(CSc3nc4sc(C)c(C)c4c(=O)n3-c3ccccc3)n2)cc1,-3,-11,-2,10,0,13
O=C(CSc1nncc2ccccc12)Nc1cccc(O)c1,-2,-5,0,67*,10,-17
O=S1(=O)N=C(Nc2ccc(N3CCOCC3)cc2)c2ccccc21,-8,-7,0,-39,4,-5
O=C(Nc1nc(-c2ccccn2)cs1)c1ccc(Br)s1,-9,-29,-4,2,126*,1
CCOc1ccc2nc(NC(=O)CSc3cn[nH]n3)sc2c1,-2,-36,-10,55*,-3,-8
O=C(Nc1ccc2ccccc2c1)C(c1ccccc1)C1CCCC1 (centres undefined),9,-12,-8,-1,-11,64*
COc1ccc(C/C(O)=C(\C#N)c2nc3ccccc3[nH]2)cc1OC,-2,4,0,59*,-1,-43
CNC(=O)/C(C#N)=C/c1ccc(-c2ccccc2[N+](=O)[O-])o1,-4,8,7,8,-12,-4
COc1ccc(CCN(C)CCC(=O)Nc2cccc(C)c2)cc1OC,1,-1,-1,0,4,38
O=C(Nc1ccc(Br)cc1)c1cccc(-n2cnnn2)c1,-3,-13,-4,25,5,-1
CN(C)CCCNc1ncc(C(F)(F)F)cc1Cl,-3,-9,-1,2,2,63*
SMILES,CaV13 FRET inh,PvdQ acylase,Glyco luc inh,HSF-1 act,PfHsp90 yeast 2,T cruzi inh
O=C(NCCc1ccccc1)c1noc2c1CCc1ccccc1-2,-11,1,-1,52*,4,-3
Cc1ccc2nc(-c3cccc(Br)c3)c(Cc3ccsc3)n2c1,-10,.,.,.,.,.
C=CCN1C(=O)N(CC=C)c2cccc3cccc1c23,-2,-18,1,-8,2,-18
Cc1cc2c(ncn2C)c(NS(=O)(=O)c2ccccc2Cl)c1C,-3,1,0,-1,-1,-10
COc1ccccc1C1=NN(C(=S)Nc2ccccc2)C(c2ccco2)C1 (centres undefined),.,10,5,52*,5,29
COc1ccc2oc(C(=O)NC(C)c3ccccn3)c(C)c2c1 (centres undefined),-3,-19,0,.,.,.
Cc1cccc(C)c1-n1nnnc1C1(C)CCC(=O)N1CCCN1CCOCC1 (centres undefined),-8,.,.,.,.,.
CC(Oc1ccc(Br)cc1)C(=O)NC1CCN(Cc2ccccc2)CC1 (centres undefined),-6,-5,-6,-2,11,58*
C[C@H]1[C@H](c2ccccc2)Oc2cccc(NCCc3ccccc3)c2S(=O)(=O)N1Cc1ccc(F)cc1,-4,.,.,.,.,.
C[C@H](CO)N1C[C@H](C)[C@@H](CN(C)C(=O)Nc2ccc(C(C)(C)C)cc2)OCc2cn(nn2)CCCC1=O,-5,.,.,.,.,.
Clc1ccc(CCNc2nc3ccccc3n3nnnc23)cc1,-5,1,2,51*,-26,9
O=[N+]([O-])c1ccc(/C=N/n2c(CO)nc3ccccc32)s1,-4,2,13,18,-4,67*
Cc1cccc(CN(C)CCc2ccccn2)c1,-4,2,2,-2,4,61*
Cc1cc(C)c(C#N)c(SCc2ccccc2[N+](=O)[O-])n1,-15,-5,-3,25,-8,-7
COc1ccc2c(c1)OC[C@H]1[C@H]2N2C(=O)c3ccc(F)cc3NC(=O)[C@@]2(C)[C@H]1c1ccccc1,-5,-11,20,.,.,.
Cc1cccc(/C=C(\C(=O)C(=O)O)c2ccc3ccccc3n2)c1,-5,4,0,14,-44,-8
C=CCNC(=O)CSc1nnc(C(CC)N(C)C)n1C1CCCCC1 (centres undefined),-2,-15,2,67*,-4,1
O=C(NCCCN1CCN(CCCNC(=O)c2cccc([N+](=O)[O-])c2)CC1)c1cccc([N+](=O)[O-])c1,-16,-15,2,5,-35,56*
CCCCCN(C(=O)CCC(=O)OCC(=O)N(CC)c1ccccc1)c1c(N)n(CCCC)c(=O)[nH]c1=O,-6,-16,1,58*,-16,-4
Cc1ccc(OCCOc2cccc(Br)c2)c([N+](=O)[O-])n1,-8,-11,3,88*,-4,25

# Bioassay records (PubChem)
